Assay [1] concerns Staphylococcus aureus. Description: Antibacterial activity against Staphylococcus aureus. The format is functional.
Assay [2] is described as follows: Selectivity index, ratio of EC50 for african green monkey Vero cells to MIC for Mycobacterium tuberculosis H37Rv ATCC 27294. The format is functional.
The test system of assay [3] is Vero. Description: Cytotoxicity against african green monkey Vero cells. In kind it is cell-based. The following applies: Chlorocebus sabaeus. Summed up:
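Mammalian-cell toxicity was measured in VERO cells and expressed as EC₅₀.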

Assay [4] concerns Escherichia coli. The assay can be described thus: Antibacterial activity against Escherichia coli. The format is functional.
The test system of assay [5] is Mycobacterium tuberculosis. Description: Antibacterial activity against Mycobacterium tuberculosis H37Rv ATCC 27294 after 7 days by microplate alamar blue assay. The format is functional. The following applies: H37Rv ATCC 27294, 168 h. Summed up: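 Microplate alamar blue assay in 7H12 medium against M. tuberculosis H37Rv ATCC 27294 and against rifampicin-, isoniazid-, streptomycin- and kanamycin-resistant Mtb strains. Bacteria were incubated with test samples for 7 days, then fluorescence was read. MIC is the lowest concentration giving at least a 90% fluorescence reduction relative to untreated controls.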
In general terms: Resazurin is reduced to fluorescent resorufin, in cell work by metabolically active cells.

Assay [6] has as its system Mycobacterium tuberculosis. The assay can be described thus: Antibacterial activity against Mycobacterium tuberculosis. In kind it is functional.

SMILES strings stand for the structures. Values after ≈ are worked out from the molar mass of the structure shown.

As usually defined, the MIC is the least concentration at which growth counts as inhibited. The term EC50 denotes the concentration that produces a half-maximal response. As to `COc1ccc(Cn2nnc3c(-c4ccco4)ncnc32)cc1`, the MIC in assay [1] was > 32 µg/mL; in assay [4], > 90 µg/mL; in assay [5], 2.4 µM (≈ 0.738 µg/mL). Moreover, the “Selectivity Index” value in assay [2] was >54. For the same compound, the EC50 in assay [3] is > 130 µM.

Consider `COc1ccc(Cn2ncc3c(-c4ccco4)ncnc32)cc1`, for which the minimum inhibitory concentration (MIC) was > 32 µg/mL in assay [1], > 90 µg/mL in assay [4] and 3.6 µM (≈ 1.1 µg/mL) in assay [5]. In assay [2], the “Selectivity Index” value is recorded as >91. Besides, the EC50 in assay [3] was > 327 µM.

Turning to `COc1ccc(Cn2ccc3c(-c4ccco4)ncnc32)cc1`, the MIC in assay [1] is > 32 µg/mL; in assay [4] it was > 90 µg/mL; in assay [5], 0.16 µM (≈ 0.0489 µg/mL). Moreover, the “Selectivity Index” value in assay [2] is reported as >756. Moreover, the EC50 in assay [3] was > 131 µM.

With `COc1ccc(Cn2ccc3c(-c4cccs4)ncnc32)cc1`, the “Selectivity Index” value in assay [2] is 114. In assay [3], this compound returned a half-maximal effective concentration (EC50) of 40 µM. This compound also gave an MIC in assay [5] of 0.35 µM (≈ 0.112 µg/mL).

As to `COc1ccc(Cn2ccc3c(-c4ccco4)nc(Cl)nc32)cc1`, the MIC was > 32 µg/mL in assay [1], > 90 µg/mL in assay [4] and 0.08 µM (≈ 0.0272 µg/mL) in assay [5]. Moreover, the “Selectivity Index” value in assay [2] came to 1063. In assay [3], this compound displayed an EC50 of 85 µM.

Regarding `COc1ccc(Cn2ccc3c(-c4cccs4)nc(Cl)nc32)cc1`, the “Selectivity Index” value in assay [2] is recorded as 691. Moreover, the EC50 in assay [3] amounted to 76 µM. In addition, in assay [5], the MIC was found to be 0.11 µM (≈ 0.0391 µg/mL).

Consider `COc1ccc(Cn2ccc3c(-c4ccco4)nc(OC)nc32)cc1`, for which the “Selectivity Index” value in assay [2] worked out at 205. In assay [3], this compound displayed an EC50 of 45 µM. Also, in assay [5], inhibition of growth (MIC) required 0.22 µM (≈ 0.0738 µg/mL).

As to `COc1ccc(C(=O)c2cn(C)c3c(-c4ccco4)ncnc23)cc1`, the MIC in assay [1] was > 32 µg/mL; in assay [4] it was > 90 µg/mL; in assay [5], 192 µM (≈ 64 µg/mL).

Turning to `COc1ccc(C(=O)c2c[nH]c3c(-c4ccco4)ncnc23)cc1`, the figures for the minimal inhibitory concentration (MIC) in assay [1], in assay [4] and in assay [5] were > 32 µg/mL, > 90 µg/mL and > 300 µM, respectively.

With `COc1ccc(Cc2cn(C)c3c(-c4ccco4)ncnc23)cc1`, the minimum inhibitory concentration (MIC) in assay [1] is > 32 µg/mL; in assay [4], > 90 µg/mL; in assay [5] it was 97 µM (≈ 31 µg/mL).

For `COc1ccc(Cn2cnc3c(-c4cccs4)nc(Cl)nc32)cc1`, the minimal inhibitory concentration (MIC) in assay [6] worked out at 0.78 µg/mL (≈ 2.19 µM).

As to `COc1ccc(Cn2cnc3c(-c4ccco4)ncnc32)cc1`, the values for the MIC in assay [6] and in assay [5] were 1.65 µg/mL (≈ 5.39 µM) and 2.1 µM (≈ 0.643 µg/mL), respectively. Moreover, the “Selectivity Index” value in assay [2] is on record as >98. The 50% effective concentration (EC50) in assay [3] was > 206 µM.

Regarding `COc1ccc(Cn2cnc3c(-c4ccco4)nc(Cl)nc32)cc1`, the minimal inhibitory concentration (MIC) came out at 0.39 µg/mL (≈ 1.14 µM) in assay [6] and 0.36 µM (≈ 0.123 µg/mL) in assay [5]. In addition, in assay [2], the “Selectivity Index” value is listed as >325. The 50% effective concentration (EC50) in assay [3] was > 117 µM.

As to `CO[C@H]1/C=C/O[C@@]2(C)Oc3c(C)c(O)c4c(O)c(c(/C=N/N5CCN(C)CC5)c(O)c4c3C2=O)NC(=O)/C(C)=C\C=C\[C@H](C)[C@H](O)[C@@H](C)[C@@H](O)[C@@H](C)[C@H](OC(C)=O)[C@@H]1C` [RIFAMPIN], in assay [6], the MIC was 0.25 µg/mL (≈ 0.304 µM).

The values above are taken from ChEMBL document CHEMBL1250546, “Synthesis of non-purine analogs of 6-aryl-9-benzylpurines, and their antimycobacterial activities. Compounds modified in the imidazole ring” (Bioorg Med Chem, 2010).
